Bioassay records: PubChem BioAssay, Sanford-Burnham Center for Chemical Genomics
tim23-1 inh – growth inhibitors of tim23-1 mutant yeast | hit rate 1.3% among 330,000 | inhibition, % at 20 µM | AID 463212 | S. cerevisiae tim23-1 growth, BacTiter-Glo luminescence, 24 h;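 active = growth inhibition of the mutant yeast at or above 50%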;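 also: temperature-sensitive mutant grown at 25 °C; plate controls were DMSO-treated mutant yeast for no effect and medium wells lacking yeast for full effect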
TIM10 inh – inhibits growth of TIM10 yeast strain; hit rate 1.4% among 330,000; S. cerevisiae TIM10 strain growth, BacTiter-Glo luminescence, 24 h; inhibition, % at 10 µM;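 active = inhibition of 40% or more at the single tested concentration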;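 also: wild-type TIM10 isogenic control strain grown at permissive 25 °C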
CHOP UPR activ – activators of apoptotic arm of unfolded protein response (CHOP). CHO-CHOP luciferase reporter, UPR activation, luminescence; percent of tunicamycin response over DMSO baseline. activation, % at 10 µM. hit rate 0.34% among 330,000;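 active = at 10 µM dose, activation of 40% or more, normalized to positive control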;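 also: 100% = tunicamycin at 10 µg/mL and 0% = DMSO alone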
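Material: CHO-CHOP cells, stable luciferase reporter of PERK-eIF2a-CHOP signalling; quantity: 500 reporter cells seeded per well; buffer or medium: F12 medium containing 10% fetal bovine serum; compound: one dose, 10 µM in 0.5% DMSO; incubation: 6 h compound treatment, 37 °C; measured by: Steady-Glo luciferase luminescence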
XBP1 UPR activ – activators of adaptive arm of unfolded protein response (XBP1); activation, % at 20 µM; hit rate 0.33% among 330,000; CHO-XBP1 luciferase reporter, IRE1-XBP1 UPR activation, luminescence; percent of tunicamycin response, DMSO as zero;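 active = versus positive control, 20 µM dose yields 30% or more activation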;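 also: 100% = tunicamycin at 10 µg/mL and 0% = DMSO only wells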
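assay system = CHO-XBP1 luciferase reporter cells | amount = 1000 cells/well | buffer or medium = F12 plus 10% FBS | compound dosing = single point, 20 µM final compound, 1% DMSO | incubation = 16-18 h cell attachment at 37 °C, then 6 h compound exposure | detection = Steady-Glo luminescence read | controls = tunicamycin 10 µg/mL and vehicle-only wells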
tim10-1 inh – tim10-1 yeast growth inhibition | AID 463190 | inhibition, % at 20 µM | hit rate 2.2% among 330,000 | S. cerevisiae tim10-1 ts strain growth, BacTiter-Glo, 24 h;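 active = inhibition of at least 40%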;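 also: mutant grown at 25 °C; 0% = DMSO wells with yeast and 100% = wells holding no yeast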
TIM10 conf – TIM10 yeast growth inhibition, confirmed; shares compounds with TIM10 inh; S. cerevisiae tim10 strain growth, BacTiter-Glo luminescence, 24 h; inhibition, % at 10 µM; hit rate 63% among 4,600; AID 463215;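 active = inhibition of yeast growth at or above a set limit in either of two replicates at 10 µM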;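 also: this counterscreen used the strain with wild-type TIM10; 0% = yeast with DMSO and 100% = medium wells lacking yeast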
An asterisk follows results filed as active; · = not tested or not shown. Rows were chosen to be rich in hits. Some 3.9% of all compounds tested hit in one or more screens of this group.

SMILES | tim23-1 inh | TIM10 inh | CHOP UPR activ | XBP1 UPR activ | tim10-1 inh | TIM10 conf
COc1cc2c(-c3ccc4cc[nH]c4c3)c(-c3ccc(C#N)cc3)oc(=O)c2cc1OC | 27 | 8 | 0 | 0 | 21 | ·
S=C(NCc1ccccc1)N1CCN(c2cccc(Cl)c2)CC1 | 45 | 46* | 0 | -8 | 26 | 15
S=C(NCCc1ccc(Cl)cc1)NCc1ccco1 | -1 | 24 | -1 | -3 | 34 | ·
COCCN(C(=O)c1cc(S(=O)(=O)N2CCCCC2)ccc1Cl)c1c(N)n(CC(C)C)c(=O)[nH]c1=O | 11 | 8 | 0 | 1 | 20 | ·
O=C(COC(=O)Cn1cnc2ccccc21)Nc1ccc(F)c(F)c1 | 9 | 3 | -1 | -4 | 4 | ·
NC(=O)CSc1nc2ccccc2c(=O)n1Cc1ccco1 | -15 | -22 | -1 | -4 | -15 | ·
CNc1nc(NN)nc(Nc2ccccc2)n1 | -2 | 96* | 2 | -2 | 16 | 6
O=C(NC1CCCCCC1)c1cc(S(=O)(=O)N2CCOCC2)ccc1N1CCCCC1 | 24 | 44* | 0 | -1 | 23 | 31
C=CCn1c(-c2ccc(OC)cc2)csc1=Nc1c(C)n(C)n(-c2ccccc2)c1=O | 48 | 42* | 2 | -3 | 37 | 33*
O=C(Nc1ccc2c(c1)oc1ccccc12)c1ccncc1 | 42 | 43* | 2 | 7 | 0 | 40*
COc1ccc(/C=N/Nc2ncnc3scc(-c4ccccc4)c23)cc1OC | 26 | 58* | 6 | 6 | 32 | 44*
O=c1[nH]c2ccc(Cl)cc2c(-c2ccccc2)c1SC(=S)N1CCCCC1 | 35 | 40* | -5 | -5 | 32 | 27
O=c1c2ccccc2oc2ccc(Oc3ccccc3)cc12 | 2 | -4 | 5 | 4 | 6 | ·
Brc1ccc(CSc2nnc(-c3cnccn3)n2Cc2ccco2)cc1 | 46 | 45* | -3 | 0 | 39 | 16
Cc1cc(C(=O)Nc2sc3c(c2C#N)CCC3)no1 | 32 | 28 | 3 | -1 | 28 | ·
CC1(NC(=O)Cn2cc(C(F)(F)F)ccc2=O)CCS(=O)(=O)C1 (centres undefined) | 11 | 8 | 1 | -1 | 8 | ·
Cc1onc(-c2c(Cl)cccc2Cl)c1C(=O)N1C(C)CCCC1C (centres undefined) | 33 | 17 | 0 | -1 | 27 | ·
COc1nnc(-c2ccc(N3CCOCC3)c(NC(=O)C3CCCCC3)c2)c2ccccc12 | 33 | 41* | 1 | 1 | 35 | 25
COC(=O)[C@@]1(C)[C@H]2C(=O)N(C)C(=O)[C@H]2[C@H]2CN=C(SCc3ccc(Cl)cc3)N21 | 22 | -10 | 1 | 3 | 3 | ·
COc1ccccc1C1(CC(=O)N2CCCCC2)CCOC(C(C)C)C1 (centres undefined) | 34 | 48* | -3 | 0 | 35 | 17
Cc1cccc2nc(-c3ccccc3)nc(N3CCC(O)(c4ccc(Cl)cc4)CC3)c12 | 36 | 43* | 0 | 1 | 36 | 55*
COc1ccc(N2CCN(C(=O)COC(=O)c3ccc(-n4nc(C)cc4C)cc3)CC2)cc1 | 13 | 0 | 0 | -3 | 15 | ·
CCN1C(=O)[C@H]2[C@@H](c3ccc(-c4ccc(Cl)c(Cl)c4)cc3)N[C@@](Cc3ccccc3)(C(=O)OC)[C@H]2C1=O | 8 | 10 | 2 | -4 | -1 | ·
O=C(Oc1cccc2cccnc12)c1ccco1 | 8 | 7 | 0 | 4 | -7 | ·
CCN1CCN(c2cc(C)c3cc(NC(=S)N4CCCC(C)C4)ccc3n2)CC1 (centres undefined) | 15 | -17 | -3 | -3 | 6 | ·
SMILES | tim23-1 inh | TIM10 inh | CHOP UPR activ | XBP1 UPR activ | tim10-1 inh | TIM10 conf
Cc1ccc(C)c(OCC(=O)NNC(=O)CCN2CCN(c3ccccc3)CC2)c1 | 7 | 1 | 1 | 1 | 9 | ·
CC1=NNC(=O)/C1=C\c1cn(-c2ccccc2)nc1-c1cccs1 | 19 | 88* | -9 | -9 | 19 | 84*
Cc1ccc(-n2c(C)cc(C3=NNC(=NC4CC4)SC3)c2C)cc1C | -19 | 21 | 1 | 4 | 23 | ·
Cc1ccc2nc(-c3ccncc3)c(NC3CCCCC3)n2c1 | 41 | 43* | -1 | 7 | 22 | 42*
OCC[C@@H]1C[C@H](O)[C@@H](O)[C@]2(CCCc3ccccc3O2)O1 | 14 | 11 | 1 | -2 | 4 | ·
COc1ccc(NC(=S)NCCc2ccc(Cl)cc2)c(OC)c1 | 47 | 41* | 0 | -1 | 36 | -35
